The EC50 is the midpoint of the concentration-response curve. The low end stands for higher potency in that assay, the high end for lower potency in that assay. A word on the IC50: it is the midpoint of a concentration-inhibition curve. Low values mean inhibition by little substance, high ones a need for much substance.

Experiment [1] concerns HUVEC. Put plainly: Percent remained in HUVEC lysate after 2 hr in presence of epoxide hydrolase (EH) along with inhibitor (Compound used as hydrolysate); Expressed as % remaining. It counts as functional, Homo sapiens. Summed up:
(§1)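 Epoxide hydrolase (1 mg/mL protein, final) was co-incubated at 37 °C with the compound (2 mM) plus cyclohexene oxide (50 mM) as EH inhibitor. Substrate remaining and hydrolysate were quantified at 3 min, 0.5 h and 2 h as % values, with an estimated error of 10–15%.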

In experiment [2] the test system is HUVEC. Put plainly: Percent remained in HUVEC lysate after 3 min in presence of epoxide hydrolase (EH) along with inhibitor (Control = 100) (Compound used as substrate); Expressed as % remaining. The class given is functional, Homo sapiens. In outline: as §1
Experiment [3] concerns HUVEC. Put plainly: Percent remained in HUVEC lysate after 3 min in presence of epoxide hydrolase (EH) (Control = 100) (Compound used as substrate); Expressed as % remaining. It counts as functional, Homo sapiens. Summed up: (§2)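 Each compound at 2 mM incubated at 37 °C with epoxide hydrolase (1 mg/mL protein, final), alongside a no-enzyme control. Substrate remaining and hydrolysate formed were quantified at 3 min, 0.5 h and 2 h as % values. Estimated measurement error is 10–15%.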

The test system of experiment [4] is HUVEC. Put plainly: Percent remained in HUVEC lysate after 0.5 hr in presence of epoxide hydrolase (EH) (Compound used as hydrolysate); Expressed as % remaining. It counts as functional, Homo sapiens. Summed up: as §2
In experiment [5] the test system is HUVEC. Put plainly: Percent stability after 4 hr in HUVEC lysate; Expressed as % remaining. It counts as functional, Homo sapiens. Summed up:
(§3)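 Compound (1 mM) was incubated in HUVEC lysate at 37 °C and sampled at 0, 4 and 20 h. Results are expressed as % of compound remaining, with an estimated measurement error of 10–15%.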

Experiment [6] concerns HUVEC. Put plainly: Percent remained in HUVEC lysate after 3 min in presence of epoxide hydrolase (EH) used as hydrolysate; Expressed as % remaining. The class given is functional, Homo sapiens. In outline:
as §2

The subject of experiment [7] is HUVEC. Description: Percent remained in HUVEC lysate after 0.5 hr in presence of epoxide hydrolase (EH) along with inhibitor (Control = 92) (Compound used as substrate); Expressed as % remaining. The class given is functional, Homo sapiens. Summed up:
as §1

In experiment [8] the test system is HUVEC. Put plainly: Percent remained in HUVEC lysate after 2 hr in presence of epoxide hydrolase (EH) (Compound used as hydrolysate); Expressed as % remaining. The class given is functional, Homo sapiens. In outline: as §2
The test system of experiment [9] is HUVEC. Description: Percent stability determined after 20 hr in HUVEC lysate; expressed as % remaining. It counts as functional, Homo sapiens. Summed up: as §3
For experiment [10], the system named is HUVEC. Description: Percent stability determined after 0 hr in HUVEC lysate; expressed as % remaining. It counts as functional, Homo sapiens. Summed up: as §3
Experiment [11] deals with HUVEC. Put plainly: Percent stability after 0 hr in HUVEC culture medium; expressed as % remaining. The class given is functional, Homo sapiens.
Experiment [12] deals with HUVEC. Description: Percent remained in HUVEC lysate after 2 hr in presence of epoxide hydrolase (EH) along with inhibitor (Control = 90) (Compound used as substrate); Expressed as % remaining. The class given is functional, Homo sapiens. Summed up:
as §1

The test system of experiment [13] is HUVEC. Description: Percent stability after 20 hr in HUVEC culture medium; expressed as % remaining. The class given is functional, Homo sapiens.
Experiment [14] relates to HUVEC. Put plainly: Tested for inhibition of the human umbilical vein endothelial cell (HUVEC) proliferation.
For experiment [15], the system named is HUVEC. Put plainly: Percent remained in HUVEC lysate after 0.5 hr in presence of epoxide hydrolase (EH) along with inhibitor (Compound used as hydrolysate); Expressed as % remaining. It counts as functional, Homo sapiens. In outline:
as §1

Experiment [16] concerns HUVEC. Put plainly: Percent stability after 4 hr in HUVEC culture medium; expressed as % remaining. It counts as functional, Homo sapiens.
The test system of experiment [17] is HUVEC. Description: Percent remained in HUVEC lysate after 2 hr in presence of epoxide hydrolase (EH) along with inhibitor (Control = 103) (Compound used as substrate); Expressed as % remaining. The class given is functional, Homo sapiens. In outline:
as §1

The subject of experiment [18] is HUVEC. Put plainly: Percent remained in HUVEC lysate after 0.5 hr in presence of epoxide hydrolase (EH) (Control = 103) (Compound used as substrate); Expressed as % remaining. The class given is functional, Homo sapiens. In outline: as §2
Experiment [19] has as its system HUVEC. Description: Percent remained in HUVEC lysate after 2 hr in presence of epoxide hydrolase (EH) (Control = 100) (Compound used as substrate); Expressed as % remaining. The class given is functional, Homo sapiens. In outline:
as §2

Experiment [20] concerns HUVEC. Description: Percent remained in HUVEC lysate after 3 min in presence of epoxide hydrolase (EH) (Compound used as hydrolysate); Expressed as % remaining. The class given is functional, Homo sapiens. Summed up: as §2
The subject of experiment [21] is HUVEC. Put plainly: Percent remained in HUVEC lysate after 0.5 hr in presence of epoxide hydrolase (EH) along with inhibitor (Control = 103) (Compound used as substrate); Expressed as % remaining. The class given is functional, Homo sapiens. Summed up:
as §1

In experiment [22] the target is Methionine aminopeptidase 2 (Homo sapiens, UniProt P50579). Description: Inhibitory activity against Methionine aminopeptidase 2.
Experiment [23] concerns HUVEC. Put plainly: Percent stability determined after 0 hr in HUVEC lysate; Expressed as % remaining. The class given is functional, Homo sapiens. Summed up: as §3
Experiment [24] deals with HUVEC. Description: Percent stability determined after 20 hr in HUVEC culture medium; Expressed as % remaining. It counts as functional, Homo sapiens.
In experiment [25] the test system is HUVEC. Description: Percent stability determined after 4 hr in HUVEC culture medium; Expressed as % remaining. The class given is functional, Homo sapiens.
Experiment [26] concerns HUVEC. Put plainly: Percent stability determined after 0 hr in HUVEC culture medium; Expressed as % remaining. It counts as functional, Homo sapiens.
Experiment [27] relates to HUVEC. Description: Percent stability determined after 20 hr in HUVEC lysate; Expressed as % remaining. The class given is functional, Homo sapiens. Summed up:
as §3

For experiment [28], the system named is HUVEC. Put plainly: Percent stability determined after 4 hr in HUVEC lysate; Expressed as % remaining. The class given is functional, Homo sapiens. In outline: as §3
Experiment [29] concerns HUVEC. Description: Percent remained in HUVEC lysate after 2 hr in presence of epoxide hydrolase (EH) along with inhibitor (Control = 106) used as substrate; Expressed as % remaining. The class given is functional, Homo sapiens. Summed up:
as §1

Sequence of Methionine aminopeptidase 2 (P50579 whole entry): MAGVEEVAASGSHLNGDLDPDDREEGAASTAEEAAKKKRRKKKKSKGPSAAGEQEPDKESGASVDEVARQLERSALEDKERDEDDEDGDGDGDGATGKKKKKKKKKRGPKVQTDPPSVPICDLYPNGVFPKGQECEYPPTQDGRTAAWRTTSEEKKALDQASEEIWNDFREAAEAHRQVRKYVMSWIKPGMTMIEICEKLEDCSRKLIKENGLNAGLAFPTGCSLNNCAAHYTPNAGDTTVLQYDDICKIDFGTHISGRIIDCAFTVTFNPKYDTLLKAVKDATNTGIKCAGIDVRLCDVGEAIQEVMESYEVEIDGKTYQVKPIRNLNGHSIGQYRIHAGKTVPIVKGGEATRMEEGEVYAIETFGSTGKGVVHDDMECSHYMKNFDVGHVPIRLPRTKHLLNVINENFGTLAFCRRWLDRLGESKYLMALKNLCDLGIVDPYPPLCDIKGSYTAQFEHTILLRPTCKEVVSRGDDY

`CO[C@@H]1[C@H](OC(N)=O)CC[C@]2(CO2)[C@H]1/C(C)=C/CC=C(C)C`: the Activity is recorded as 87% with HUVEC [1]; 108% in the experiment with HUVEC [2]; 18% with HUVEC [3]; 79% with HUVEC [4]; 36% with HUVEC [5]; 77% in the experiment on HUVEC [6]. Moreover, the Activity with HUVEC [7] is listed as 75%; in the experiment with HUVEC [8] it was 100%; in the experiment with HUVEC [9], 1%; with HUVEC [10] it was 100%; with HUVEC [11], 100%; with HUVEC [12], 5%. The Activity was 68% in the experiment with HUVEC [13], 21% with HUVEC [15] and 76% in the experiment on HUVEC [16]. The same molecule showed a concentration giving a half-maximal response (EC50) with HUVEC [14] of 490 nM.
As for `CO[C@@H]1[C@H](OC(N)=O)CC[C@]2(CO2)[C@H]1/C(C)=N/OCc1ccccc1`, the Activity with HUVEC [1] was 60%; with HUVEC [2] it was 106%; in the experiment with HUVEC [3], 10%; in the experiment with HUVEC [4] it was 95%; with HUVEC [5], 20%; in the experiment on HUVEC [17], 60%. Besides, the Activity with HUVEC [18] was 2%; with HUVEC [8], 100%; with HUVEC [19], 1%; with HUVEC [20], 93%; in the experiment on HUVEC [9], 3%; in the experiment on HUVEC [10] it was 100%. The Activity in the experiment on HUVEC [11] was found to be 100%; in the experiment with HUVEC [13] it was 69%; with HUVEC [15] it was 15%; in the experiment on HUVEC [16], 90%; in the experiment on HUVEC [21], 95%. Moreover, the EC50 in the experiment with HUVEC [14] turned out to be 88 nM.
For `CO[C@@H]1[C@H](OC(C)=O)CC[C@]2(CO2)[C@H]1/C(C)=N/OCc1ccccc1`, the response with HUVEC [14] was half-maximal at 450 nM (EC50).
In the experiment on HUVEC [14], `CO[C@@H]1[C@H](OC(=O)/C=C/C=C/C=C/C=C/C(=O)O)CC[C@]2(CO2)[C@H]1[C@@]1(C)O[C@@H]1CC=C(C)C` [FUMAGILLIN] yielded an EC50 of 0.82 nM. The IC50 in experiment [22] worked out at 0.63 nM.
With `CCN1CCN(C(=O)O[C@@H]2CC[C@]3(CO3)[C@@H]([C@@]3(C)O[C@@H]3CC=C(C)C)[C@@H]2OC)CC1`, the Activity in the experiment with HUVEC [23] is reported as 100%; in the experiment with HUVEC [24], 75%; in the experiment on HUVEC [25], 95%; with HUVEC [26], 100%; with HUVEC [27], 76%; in the experiment with HUVEC [28], 91%.
`CO[C@@H]1[C@H](OC(C)=O)CC[C@]2(CO2)[C@H]1[C@@]1(C)O[C@@H]1CC=C(C)C` gave an EC50 in the experiment with HUVEC [14] of 3 nM. This counts as single-digit nanomolar.
In the case of `CO[C@@H]1[C@H](OC(N)=O)CC[C@]2(CO2)[C@H]1[C@@]1(C)O[C@@H]1CC=C(C)C`, the Activity with HUVEC [2] is 98%; with HUVEC [3], 84%; in the experiment on HUVEC [4], 103%; with HUVEC [8] it was 100%; in the experiment on HUVEC [29] it was 107%; with HUVEC [20], 22%. The Activity in the experiment on HUVEC [21] is reported as 109%. In the experiment on HUVEC [14], the EC50 stood at 0.65 nM.
